# Assay results pooled from the literature.
# Compare with care: the assays were run in different laboratories.
# CA12: Carbonic anhydrase 12 (CA12, Homo sapiens, UniProt O43570)
# DRD3: D(3) dopamine receptor (DRD3, Homo sapiens, UniProt P35462)
# GHSR: Growth hormone secretagogue receptor type 1 (GHSR, Homo sapiens, UniProt Q92847)
# ACE: Angiotensin-converting enzyme (ACE, Homo sapiens, UniProt P12821)
# SLC6A3: Sodium-dependent dopamine transporter (SLC6A3, Homo sapiens, UniProt Q01959)
SMILES,target,assay,setting,quantity,value
O=C(Nc1ccc2c(c1)C=CCP(=O)(O)O2)c1cccs1,CA12,"enzyme activity, inhibitor, stopped-flow",,Ki,0.0746 µM
Cc1[nH]c(C)c(S(=O)(=O)Nc2ccc(S(F)(F)(F)(F)F)cc2)c1C(=O)N1CCC(F)(F)C1,DRD3,"β-arrestin recruitment, antagonist",,IC50,2.3 µM
CC[C@H](C)[C@H](NC(=O)[C@H](C)NC(=O)[C@H](CCCNC(=N)N)NC(=O)[C@H](CCC(=O)O)NC(=O)[C@H](CCCNC(=N)N)NC(=O)[C@H](CCC(=O)O)NC(=O)[C@H](CC(C)C)NC(=O)[C@H](CC(C)C)NC(=O)[C@H](CCCNC(=N)N)NC(=O)[C@H](CCCNC(=N)N)NC(=O)[C@H](CCC(N)=O)NC(=O)[C@H](Cc1c[nH]cn1)NC(=O)[C@H](CCC(=O)O)NC(=O)[C@@H]1CCCN1C(=O)[C@H](CO)NC(=O)[C@H](CC(C)C)NC(=O)[C@H](Cc1ccccc1)NC(=O)[C@H](Cc1c[nH]c2ccccc12)NC(=O)[C@H](CO)NC(=O)CN)C(=O)N1CCC[C@H]1C(=O)N1CCC[C@H]1C(=O)N1CCC[C@H]1C(=O)N1CCC[C@H]1C(=O)N[C@H](C(=O)N[C@H](C(=O)N1CCC[C@H]1C(=O)N[C@@H](CC(C)C)C(=O)O)C(C)C)C(C)C,GHSR,"calcium signal, agonist, fluorescence",,EC50,0.16 µM
O=C(Nc1cccc(Cl)c1)Nc1ccc2c(c1)C=CCP(=O)(O)O2,CA12,"enzyme activity, inhibitor, stopped-flow",,Ki,> 10 µM
CC[C@H](C)[C@H](NC(=O)[C@H](Cc1ccccc1)NC(=O)[C@H](CC(=O)O)NC(=O)[C@H](CCCNC(=N)N)NC(=O)[C@@H](NC(=O)[C@H](C)NC(=O)[C@H](CCCCN)NC(=O)[C@H](CCCNC(=N)N)NC(=O)[C@H](CCC(=O)O)NC(=O)[C@H](CC(C)C)NC(=O)[C@H](CC(C)C)NC(=O)[C@H](CCC(=O)O)NC(=O)[C@H](CC(=O)O)NC(=O)[C@H](Cc1c[nH]c2ccccc12)NC(=O)[C@H](CC(C)C)NC(=O)[C@H](CO)NC(=O)[C@@H](NC(=O)[C@H](Cc1ccccc1)NC(=O)[C@H](CCC(=O)O)NC(=O)[C@H](CC(C)C)NC(=O)[C@H](CCC(=O)O)NC(=O)CNC(=O)[C@@H]1CCCN1)[C@@H](C)O)C(C)C)C(=O)N[C@@H](C)C(=O)N[C@@H](Cc1c[nH]cn1)C(=O)N[C@@H](CC(C)C)C(=O)N[C@@H](CCCCN)C(=O)N[C@@H](CCC(N)=O)C(=O)O,"Glucagon-like peptide 1 receptor (GLP1R, Homo sapiens, UniProt P43220)","calcium signal, antagonist, fluorescence",,IC50,1.61 µM
O=C(Nc1ccc(C(F)(F)F)cc1)Nc1ccc2c(c1)C=CCP(=O)(O)O2,CA12,"enzyme activity, inhibitor, stopped-flow",,Ki,> 10 µM
NC(=O)CC[C@H](N)C(=O)NCC(=O)NCC(=O)N[C@@H](CC(=O)O)C(=O)N[C@@H](Cc1ccccc1)C(=O)O,ACE,"enzyme activity, inhibitor",,IC50,~1090 µM
N#C[Se]CCCCOc1ccc2c(-c3ccccc3)cc(=O)oc2c1,CA12,"enzyme activity, inhibitor, stopped-flow",,Ki,0.296 µM
COC(=O)c1ccc(NS(=O)(=O)c2c(C)[nH]c(C)c2C(=O)N2CCC(F)(F)C2)cc1Cl,DRD3,"β-arrestin recruitment, antagonist",,IC50,33 µM
COC(=O)[C@H]1[C@@H](c2ccc(Cl)c(Cl)c2)C[C@@H]2CC[C@H]1N2CCCOCc1ccc2cc3ccccc3cc2c1,SLC6A3,"ligand displacement, radioligand",pH 7.4,Ki,0.051 µM
Cc1[nH]c(C)c(S(=O)(=O)Nc2ccc(S(=O)(=O)F)c(F)c2)c1C(=O)N1CCC(F)(F)C1,DRD3,"β-arrestin recruitment, antagonist",,IC50,6.5 µM
CCC(CNc1nc(-c2cn3ccnc3cc2C)nc2ccccc12)c1ccccc1 (centres unmarked),SLC6A3,"transporter uptake, inhibitor, radiometric",,IC50,9.86 µM
CC[C@H](C)[C@H](NC(=O)[C@H](C)NC(=O)[C@H](C)NC(=O)[C@H](CCC(=O)O)NC(=O)[C@H](CCCNC(=N)N)NC(=O)[C@H](C)NC(=O)[C@H](CC(C)C)NC(=O)[C@H](CC(C)C)NC(=O)[C@H](CCCNC(=N)N)NC(=O)[C@H](CCCNC(=N)N)NC(=O)[C@H](C)NC(=O)[C@H](Cc1c[nH]cn1)NC(=O)[C@H](CCC(=O)O)NC(=O)[C@@H]1CCCN1C(=O)[C@H](CO)NC(=O)[C@H](CC(C)C)NC(=O)[C@H](Cc1ccccc1)NC(=O)[C@H](Cc1c[nH]c2ccccc12)NC(=O)[C@H](CO)NC(=O)CN)C(=O)N1CCC[C@H]1C(=O)N1CCC[C@H]1C(=O)N1CCC[C@H]1C(=O)N1CCC[C@H]1C(=O)N[C@H](C(=O)N[C@H](C(=O)N1CCC[C@H]1C(=O)N[C@@H](CC(C)C)C(=O)O)C(C)C)C(C)C,GHSR,"calcium signal, agonist, fluorescence",,EC50,0.15 µM
O=C(Nc1ccc2c(c1)C=CCP(=O)(O)O2)c1ccccc1I,CA12,"enzyme activity, inhibitor, stopped-flow",,Ki,0.0069 µM
CC[C@H](C)[C@H](NC(=O)[C@H](C)NC(=O)[C@H](C)NC(=O)[C@H](CCC(=O)O)NC(=O)[C@H](CCCNC(=N)N)NC(=O)[C@H](C)NC(=O)[C@H](CC(C)C)NC(=O)[C@H](CC(C)C)NC(=O)[C@H](CCCNC(=N)N)NC(=O)[C@H](CCCNC(=N)N)NC(=O)[C@H](CCC(=O)O)NC(=O)[C@H](Cc1c[nH]cn1)NC(=O)[C@H](CCC(=O)O)NC(=O)[C@@H]1CCCN1C(=O)[C@H](CO)NC(=O)[C@H](CC(C)C)NC(=O)[C@H](Cc1ccccc1)NC(=O)[C@H](Cc1c[nH]c2ccccc12)NC(=O)[C@H](CO)NC(=O)CN)C(=O)N1CCC[C@H]1C(=O)N1CCC[C@H]1C(=O)N1CCC[C@H]1C(=O)N1CCC[C@H]1C(=O)N[C@H](C(=O)N1CCC[C@H]1C(=O)N1CCC[C@H]1C(=O)N[C@@H](CC(C)C)C(=O)O)C(C)C,GHSR,"calcium signal, agonist, fluorescence",,EC50,0.27 µM
O=C(Nc1ccccc1)Nc1ccc2c(c1)C=CCP(=O)(O)O2,CA12,"enzyme activity, inhibitor, stopped-flow",,Ki,> 10 µM
CC(C)C[C@H](NC(=O)[C@@H](NC(=O)[C@@H](NC(=O)[C@@H]1CCCN1C(=O)[C@@H](N)CCC(=O)O)C(C)C)[C@@H](C)O)C(=O)N[C@H](C(=O)O)[C@@H](C)O,ACE,"enzyme activity, inhibitor",,IC50,~872 µM
CC[C@H](C)[C@H](NC(=O)[C@H](C)NC(=O)[C@H](C)NC(=O)[C@H](CCC(=O)O)NC(=O)[C@H](CCCNC(=N)N)NC(=O)[C@H](C)NC(=O)[C@H](CC(C)C)NC(=O)[C@H](CC(C)C)NC(=O)[C@H](CCCNC(=N)N)NC(=O)[C@H](CCCNC(=N)N)NC(=O)[C@H](CC(C)C)NC(=O)[C@H](Cc1c[nH]cn1)NC(=O)[C@H](CCC(=O)O)NC(=O)[C@@H]1CCCN1C(=O)[C@H](CO)NC(=O)[C@H](CC(C)C)NC(=O)[C@H](Cc1ccccc1)NC(=O)[C@H](Cc1ccc(O)cc1)NC(=O)[C@H](CO)NC(=O)CN)C(=O)N1CCC[C@H]1C(=O)N1CCC[C@H]1C(=O)N1CCC[C@H]1C(=O)N1CCC[C@H]1C(=O)N[C@H](C(=O)N[C@@H](CC(C)C)C(=O)N1CCC[C@H]1C(=O)N[C@@H](CC(C)C)C(=O)O)C(C)C,GHSR,"calcium signal, antagonist, fluorescence",,IC50,1.1 µM
O=C(Nc1cccc(C(F)(F)F)c1)Nc1ccc2c(c1)C=CCP(=O)(O)O2,CA12,"enzyme activity, inhibitor, stopped-flow",,Ki,> 10 µM
CC(C)C[C@H](NC(=O)[C@H](Cc1ccc(O)cc1)NC(=O)[C@@H](N)C(C)C)C(=O)N[C@@H](CCC(=O)O)C(=O)N[C@@H](CCC(N)=O)C(=O)O,ACE,"enzyme activity, inhibitor, absorbance",,IC50,27.9 µM
